Measured values taken from ChEMBL document CHEMBL4033800, “Further Developments of the Phenyl-Pyrrolyl Pentane Series of Nonsteroidal Vitamin D Receptor Modulators as Anticancer Agents” (J Med Chem, 2018).
Blank lines part the entries; values can stand above or below the molecule they belong to.

Legend:
L02 = assay: Antiproliferative activity against human L02 cells after 48 hrs by MTT assay; type: cell-based; conditions: L02, 48 h
HepG2 = assay: Antiproliferative activity against human HepG2 cells after 48 hrs by MTT assay; type: functional, cell-based; conditions: HepG2, 48 h
MCF7 [1] = assay: Antiproliferative activity against human MCF7 cells after 48 hrs by MTT assay; type: functional, cell-based; conditions: MCF7, 48 h
PC-3 = assay: Antiproliferative activity against human PC3 cells after 48 hrs by MTT assay; type: functional, cell-based; conditions: PC-3, 48 h
Caco-2 = assay: Antiproliferative activity against human Caco2 cells after 48 hrs by MTT assay; type: functional, cell-based; conditions: Caco-2, 48 h
Vitamin D3 receptor = biological target: T1, Vitamin D3 receptor (Homo sapiens, UniProt P11473); assay: Displacement of fluormone VDR red from human full length VDR after 4 hrs by fluorescence polarization assay
T1 sequence (P11473 whole entry): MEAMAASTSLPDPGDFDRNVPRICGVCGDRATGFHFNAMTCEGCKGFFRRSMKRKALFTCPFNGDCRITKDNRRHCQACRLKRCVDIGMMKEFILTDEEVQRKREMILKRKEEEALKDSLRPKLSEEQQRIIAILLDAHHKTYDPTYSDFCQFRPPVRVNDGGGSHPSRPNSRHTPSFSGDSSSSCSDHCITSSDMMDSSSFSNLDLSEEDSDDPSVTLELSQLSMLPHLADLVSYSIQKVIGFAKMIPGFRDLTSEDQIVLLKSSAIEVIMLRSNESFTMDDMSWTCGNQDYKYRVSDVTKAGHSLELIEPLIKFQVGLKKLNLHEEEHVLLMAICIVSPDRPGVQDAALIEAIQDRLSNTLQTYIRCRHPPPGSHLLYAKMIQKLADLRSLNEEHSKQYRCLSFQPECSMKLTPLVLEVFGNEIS

[2] = Half life in Sprague-Dawley rat at 5 mg/kg, iv by HPLC analysis; type: ADME, organism-based; conditions: in vivo
Procedure, shortened: (§1)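 Male Sprague-Dawley rats (180−220 g), 4 per group, dosed at 5 mg/kg i.v., 20 mg/kg i.p. or 20 mg/kg p.o. Parameters given as mean ± SD (n = 4).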

[3] = Oral bioavailability in Sprague-Dawley rat at 20 mg/kg measured up to 48 hrs after administration by HPLC analysis; type: ADME, organism-based; conditions: in vivo; procedure, shortened: as §1
MCF7 [4] = assay: Induction of apoptosis in human MCF7 cells assessed as late apoptotic cells at 1 uM after 24 hrs by Annexin V-FITC/propidium iodide-staining based flow cytometry (reference value: 0.062%); type: functional
MCF7 [5] = assay: Induction of cell cycle arrest in human MCF7 cells assessed as accumulation at G2/M phase at 1 uM after 24 hrs by propidium iodide-staining based flow cytometry (reference value: 12.41%); type: functional
[6] = MRT in Sprague-Dawley rat at 20 mg/kg, po by HPLC analysis; type: ADME, organism-based; conditions: in vivo; procedure, shortened: as §1
MCF7 [7] = assay: Induction of cell cycle arrest in human MCF7 cells assessed as accumulation at G0/G1 phase at 1 uM after 24 hrs by propidium iodide-staining based flow cytometry (reference value: 56.03%); type: functional
[8] = MRT in Sprague-Dawley rat at 5 mg/kg, iv by HPLC analysis; type: ADME, organism-based; conditions: in vivo; procedure, shortened: as §1
[9] = AUC in Sprague-Dawley rat at 5 mg/kg, iv measured up to 48 hrs post administration by HPLC analysis; type: ADME, organism-based; set-up: dose 5 mg/kg, time < 48 hr, route intravenous; conditions: in vivo; procedure, shortened: as §1
MCF7 [10] = assay: Induction of apoptosis in human MCF7 cells assessed as early apoptotic cells at 1 uM after 24 hrs by Annexin V-FITC/propidium iodide-staining based flow cytometry (reference value: 1.74%); type: functional
[11] = MRT in Sprague-Dawley rat at 20 mg/kg, ip by HPLC analysis; type: ADME, organism-based; conditions: in vivo; procedure, shortened: as §1
[12] = Bioavailability in Sprague-Dawley rat at 20 mg/kg, ip measured up to 48 hrs after administration by HPLC analysis; type: ADME, organism-based; conditions: in vivo; procedure, shortened: as §1
MCF7 [13] = assay: Induction of cell cycle arrest in human MCF7 cells assessed as accumulation at S phase at 1 uM after 24 hrs by propidium iodide-staining based flow cytometry (reference value: 31.55%); type: functional
[14] = AUC in Sprague-Dawley rat at 20 mg/kg, po measured up to 48 hrs post administration by HPLC analysis; type: ADME, organism-based; set-up: time < 48 hr, dose 20 mg/kg, route oral; conditions: in vivo; procedure, shortened: as §1
MCF7 [15] = assay: Induction of apoptosis in human MCF7 cells assessed as viable cells at 1 uM after 24 hrs by Annexin V-FITC/propidium iodide-staining based flow cytometry (reference value: 98.2%); type: functional; conditions: MCF7, 24 h, read-out: Activity
MCF7 [16] = assay: Induction of apoptosis in human MCF7 cells assessed as necrotic cells at 1 uM after 24 hrs by Annexin V-FITC/propidium iodide-staining based flow cytometry (reference value: 0.031%); type: functional
[17] = Clearance in Sprague-Dawley rat at 5 mg/kg, iv measured up to 48 hrs post administration by HPLC analysis; type: ADME, organism-based; conditions: in vivo; procedure, shortened: as §1
[18] = AUC in Sprague-Dawley rat at 20 mg/kg, ip measured up to 48 hrs post administration by HPLC analysis; type: ADME, organism-based; set-up: time < 48 hr, dose 20 mg/kg, route intraperitoneal; conditions: in vivo; procedure, shortened: as §1
[19] = Clearance in Sprague-Dawley rat at 20 mg/kg, ip by HPLC analysis; type: ADME, organism-based; conditions: in vivo; procedure, shortened: as §1
[20] = Half life in Sprague-Dawley rat at 20 mg/kg, po by HPLC analysis; type: ADME, organism-based; conditions: in vivo; procedure, shortened: as §1
[21] = Half life in Sprague-Dawley rat at 20 mg/kg, ip by HPLC analysis; type: ADME, organism-based; conditions: in vivo; procedure, shortened: as §1
[22] = Clearance in Sprague-Dawley rat at 20 mg/kg, po by HPLC analysis; type: ADME, organism-based; conditions: in vivo; procedure, shortened: as §1

IC50 (HepG2): > 50 µM
IC50 (MCF7 [1]): > 50 µM
IC50 (PC-3): > 50 µM
IC50 (Caco-2): > 50 µM
Compound: CCC(C)C(NC(=O)c1ccc(C(CC)(CC)c2ccc(OCCC(O)(CC)CC)c(C)c2)n1CC)C(=O)OC (stereo not drawn)
IC50 (L02): > 50 µM

IC50 (HepG2): > 50 µM
IC50 (MCF7 [1]): > 50 µM
IC50 (PC-3): > 50 µM
IC50 (Caco-2): > 50 µM
IC50 (Vitamin D3 receptor): 4.54 µM
Compound: CCOc1ccc(NC(=O)c2ccc(C(CC)(CC)c3ccc(OCCC(O)(CC)CC)c(C)c3)n2CC)cc1
IC50 (L02): > 50 µM

IC50 (HepG2): 25.3 µM
IC50 (MCF7 [1]): 3.21 µM
IC50 (PC-3): 7.14 µM
IC50 (Caco-2): 30.3 µM
Compound: CCOC(=O)CN(C)C(=O)c1ccc(C(CC)(CC)c2ccc(OCCC(O)(CC)CC)c(C)c2)n1CC
IC50 (L02): 1.99 µM

half-life [2]: 2.44 h
bioavailability [3]: 25.2%
IC50 (MCF7 [1]): 2.8 µM
MRT [6]: 10.8 h
MRT [8]: 2.82 h
AUC at 48 h [9]: 13400 ng·h/mL
IC50 (PC-3): 17.4 µM
MRT [11]: 8.15 h
bioavailability [12]: 46.2%
AUC at 48 h [14]: 13500 ng·h/mL
clearance [17]: 6.83 mL/min
AUC at 48 h [18]: 24800 ng·h/mL
CL/F [19]: 13.5 mL/min
IC50 (Caco-2): > 50 µM
half-life [20]: 6.89 h
half-life [21]: 3.96 h
IC50 (Vitamin D3 receptor): 0.228 µM
CL/F [22]: 25 mL/min
Compound: CCn1c(C(=O)NC(C)CO)ccc1C(CC)(CC)c1ccc(OCC(O)C(C)(C)C)c(C)c1 (stereo not drawn)
IC50 (L02): 17.4 µM
Activity (MCF7 [4]): 2.78%
Activity (MCF7 [5]): 12.52%
Activity (MCF7 [7]): 63.03%
Activity (MCF7 [10]): 7.58%
Activity (MCF7 [13]): 24.45%
viability at 1 µM (MCF7 [15]): 89.5%
Activity (MCF7 [16]): 0.15%

IC50 (HepG2): 24.8 µM
IC50 (MCF7 [1]): 31.4 µM
IC50 (PC-3): 8.76 µM
IC50 (Caco-2): 40.2 µM
Compound: CCn1c(C(=O)NC(CO)CCO)ccc1C(CC)(CC)c1ccc(OCCC(O)(CC)CC)c(C)c1 (stereo not drawn)
IC50 (L02): 3.04 µM

IC50 (HepG2): 1.74 µM
IC50 (MCF7 [1]): 19.7 µM
IC50 (PC-3): 11.7 µM
IC50 (Caco-2): 46.5 µM
Compound: CCn1c(C(=O)NC(C)C(=O)O)ccc1C(CC)(CC)c1ccc(OCCC(O)(CC)CC)c(C)c1 (stereo not drawn)
IC50 (L02): 4.04 µM

IC50 (HepG2): > 50 µM
IC50 (MCF7 [1]): 29.1 µM
IC50 (PC-3): 28.4 µM
IC50 (Caco-2): > 50 µM
Compound: CCC(C)C(CO)NC(=O)c1ccc(C(CC)(CC)c2ccc(OCCC(O)(CC)CC)c(C)c2)n1CC (stereo not drawn)
IC50 (L02): > 50 µM

IC50 (HepG2): 0.51 µM
IC50 (MCF7 [1]): 2.87 µM
IC50 (PC-3): 3.09 µM
IC50 (Caco-2): 0.074 µM
Compound: CCn1c(C(=O)N(C)CCO)ccc1C(CC)(CC)c1ccc(OCCC(O)(CC)CC)c(C)c1
IC50 (L02): 2.05 µM

IC50 (HepG2): 10.7 µM
IC50 (MCF7 [1]): 10.2 µM
IC50 (PC-3): 11.2 µM
IC50 (Caco-2): 25.2 µM
Compound: CCn1c(C(=O)NC(CC(=O)O)C(=O)OC)ccc1C(CC)(CC)c1ccc(OCCC(O)(CC)CC)c(C)c1 (stereo not drawn)
IC50 (L02): 7.59 µM

IC50 (HepG2): > 50 µM
IC50 (MCF7 [1]): > 50 µM
IC50 (PC-3): 23.8 µM
IC50 (Caco-2): > 50 µM
Compound: CCn1c(C(=O)Nc2cccc(C(F)(F)F)c2)ccc1C(CC)(CC)c1ccc(OCCC(O)(CC)CC)c(C)c1
IC50 (L02): > 50 µM

IC50 (HepG2): > 50 µM
IC50 (MCF7 [1]): > 50 µM
IC50 (PC-3): 17.8 µM
IC50 (Caco-2): > 50 µM
IC50 (Vitamin D3 receptor): 0.825 µM
Compound: CCn1c(C(=O)NCC#N)ccc1C(CC)(CC)c1ccc(OCCC(O)(CC)CC)c(C)c1
IC50 (L02): > 50 µM

IC50 (HepG2): > 50 µM
IC50 (MCF7 [1]): > 50 µM
IC50 (PC-3): 12.8 µM
IC50 (Caco-2): > 50 µM
Compound: C=CCN(C)C(=O)c1ccc(C(CC)(CC)c2ccc(OCCC(O)(CC)CC)c(C)c2)n1CC
IC50 (L02): 1.19 µM
